Source: ChEMBL document CHEMBL5058577, “EUbOPEN Chemogenomics Library 2 (Multiplex)” (2022)

Tested on: Fibroblast
Assay: Multiplex assay against human fibroblast
Format: toxicity, cell-based
Procedure, shortened: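 Four dyes were applied at seeding to live cells: Hoechst33342, BioTracker Green Microtubule Cytoskeleton Dye, MitoTracker Red and Annexin V Alexa Fluor 680. Imaging after compound addition used a CQ1 microscope at 37°C and 5% CO2. CellPathfinder machine-learning gating then sorted cells into Hoechst high-intensity objects or normal cells, normal cells into healthy, pyknosed or fragmented nuclei, and pyknosed cells into mitotic or apoptotic, with tubulin, mitochondrial-mass and membrane-permeability phenotypes given as per cents of healthy-nucleus cells.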

[1] = 12 h, 1 µM, compound concentration 1 uM, replicate 1
[2] = 12 h, 1 µM, compound concentration 1 uM, replicate 2
[3] = 12 h, 10 µM, compound concentration 10 uM, replicate 1
[4] = 12 h, 10 µM, compound concentration 10 uM, replicate 2
[5] = 24 h, 1 µM, compound concentration 1 uM, replicate 1
[6] = 24 h, 1 µM, compound concentration 1 uM, replicate 2
[7] = 24 h, 10 µM, compound concentration 10 uM, replicate 1
[8] = 24 h, 10 µM, compound concentration 10 uM, replicate 2
[9] = 48 h, 1 µM, compound concentration 1 uM, replicate 1
[10] = 48 h, 1 µM, compound concentration 1 uM, replicate 2
[11] = 48 h, 10 µM, compound concentration 10 uM, replicate 1
[12] = 48 h, 10 µM, compound concentration 10 uM, replicate 2

## C[C@@H]1C[C@H]2[C@@H]3CCC4=CC(=O)C=C[C@]4(C)[C@@]3(F)[C@@H](O)C[C@]2(C)[C@@]1(O)C(=O)CO [DEXAMETHASONE]
[1]
  Population Apoptotic (%): 62%
  Population Fragmented Nuclei (%): 18%
  Population Healthy Nuclei (%): 66%
  Population Hoechst High Intensity Objects (%): 7%
  Population Membrane Permeable-Phenotype (%): 0%
  Population Mitochondria Different-Phenotype (%): 2%
  Population Mitotic Cells (%): 37%
  Population Normal (%): 92%
  Population Pyknosed Nuclei (%): 15%
  Population Tubulin-Different-Phenotype (%): 26%
[2]
  Population Apoptotic (%): 38%
  Population Fragmented Nuclei (%): 30%
  Population Healthy Nuclei (%): 48%
  Population Hoechst High Intensity Objects (%): 3%
  Population Membrane Permeable-Phenotype (%): 9%
  Population Mitochondria Different-Phenotype (%): 4%
  Population Mitotic Cells (%): 61%
  Population Normal (%): 96%
  Population Pyknosed Nuclei (%): 20%
  Population Tubulin-Different-Phenotype (%): 52%
[3]
  Population Apoptotic (%): 35%
  Population Fragmented Nuclei (%): 20%
  Population Healthy Nuclei (%): 65%
  Population Hoechst High Intensity Objects (%): 2%
  Population Membrane Permeable-Phenotype (%): 1%
  Population Mitochondria Different-Phenotype (%): 5%
  Population Mitotic Cells (%): 65%
  Population Normal (%): 98%
  Population Pyknosed Nuclei (%): 13%
  Population Tubulin-Different-Phenotype (%): 22%
[4]
  Population Apoptotic (%): 30%
  Population Fragmented Nuclei (%): 24%
  Population Healthy Nuclei (%): 52%
  Population Hoechst High Intensity Objects (%): 6%
  Population Membrane Permeable-Phenotype (%): 4%
  Population Mitochondria Different-Phenotype (%): 2%
  Population Mitotic Cells (%): 69%
  Population Normal (%): 93%
  Population Pyknosed Nuclei (%): 23%
  Population Tubulin-Different-Phenotype (%): 53%
[5]
  Population Apoptotic (%): 48%
  Population Fragmented Nuclei (%): 14%
  Population Healthy Nuclei (%): 68%
  Population Hoechst High Intensity Objects (%): 5%
  Population Membrane Permeable-Phenotype (%): 1%
  Population Mitochondria Different-Phenotype (%): 3%
  Population Mitotic Cells (%): 52%
  Population Normal (%): 94%
  Population Pyknosed Nuclei (%): 17%
  Population Tubulin-Different-Phenotype (%): 26%
[6]
  Population Apoptotic (%): 31%
  Population Fragmented Nuclei (%): 29%
  Population Healthy Nuclei (%): 50%
  Population Hoechst High Intensity Objects (%): 6%
  Population Membrane Permeable-Phenotype (%): 4%
  Population Mitochondria Different-Phenotype (%): 1%
  Population Mitotic Cells (%): 68%
  Population Normal (%): 93%
  Population Pyknosed Nuclei (%): 19%
  Population Tubulin-Different-Phenotype (%): 53%
[7]
  Population Apoptotic (%): 42%
  Population Fragmented Nuclei (%): 15%
  Population Healthy Nuclei (%): 65%
  Population Hoechst High Intensity Objects (%): 3%
  Population Membrane Permeable-Phenotype (%): 1%
  Population Mitochondria Different-Phenotype (%): 6%
  Population Mitotic Cells (%): 57%
  Population Normal (%): 96%
  Population Pyknosed Nuclei (%): 18%
  Population Tubulin-Different-Phenotype (%): 22%
[8]
  Population Apoptotic (%): 30%
  Population Fragmented Nuclei (%): 30%
  Population Healthy Nuclei (%): 44%
  Population Hoechst High Intensity Objects (%): 6%
  Population Membrane Permeable-Phenotype (%): 10%
  Population Mitochondria Different-Phenotype (%): 2%
  Population Mitotic Cells (%): 69%
  Population Normal (%): 93%
  Population Pyknosed Nuclei (%): 24%
  Population Tubulin-Different-Phenotype (%): 45%
[9]
  Population Apoptotic (%): 46%
  Population Fragmented Nuclei (%): 22%
  Population Healthy Nuclei (%): 52%
  Population Hoechst High Intensity Objects (%): 6%
  Population Membrane Permeable-Phenotype (%): 2%
  Population Mitochondria Different-Phenotype (%): 4%
  Population Mitotic Cells (%): 53%
  Population Normal (%): 93%
  Population Pyknosed Nuclei (%): 24%
  Population Tubulin-Different-Phenotype (%): 34%
[10]
  Population Apoptotic (%): 37%
  Population Fragmented Nuclei (%): 38%
  Population Healthy Nuclei (%): 46%
  Population Hoechst High Intensity Objects (%): 4%
  Population Membrane Permeable-Phenotype (%): 4%
  Population Mitotic Cells (%): 62%
  Population Normal (%): 95%
  Population Pyknosed Nuclei (%): 14%
  Population Tubulin-Different-Phenotype (%): 53%
[11]
  Population Apoptotic (%): 50%
  Population Fragmented Nuclei (%): 22%
  Population Healthy Nuclei (%): 55%
  Population Hoechst High Intensity Objects (%): 4%
  Population Membrane Permeable-Phenotype (%): 0%
  Population Mitochondria Different-Phenotype (%): 7%
  Population Mitotic Cells (%): 50%
  Population Normal (%): 95%
  Population Pyknosed Nuclei (%): 22%
  Population Tubulin-Different-Phenotype (%): 19%
[12]
  Population Apoptotic (%): 37%
  Population Fragmented Nuclei (%): 36%
  Population Healthy Nuclei (%): 43%
  Population Hoechst High Intensity Objects (%): 7%
  Population Membrane Permeable-Phenotype (%): 10%
  Population Mitochondria Different-Phenotype (%): 0%
  Population Mitotic Cells (%): 62%
  Population Normal (%): 92%
  Population Pyknosed Nuclei (%): 20%
  Population Tubulin-Different-Phenotype (%): 39%

## O=C(O)Cc1ccccc1Nc1c(Cl)cccc1Cl [DICLOFENAC]
[1]
  Population Apoptotic (%): 43%
  Population Fragmented Nuclei (%): 14%
  Population Healthy Nuclei (%): 67%
  Population Hoechst High Intensity Objects (%): 0%
  Population Membrane Permeable-Phenotype (%): 1%
  Population Mitochondria Different-Phenotype (%): 6%
  Population Mitotic Cells (%): 56%
  Population Normal (%): 99%
  Population Pyknosed Nuclei (%): 17%
  Population Tubulin-Different-Phenotype (%): 25%
[2]
  Population Apoptotic (%): 33%
  Population Fragmented Nuclei (%): 25%
  Population Healthy Nuclei (%): 49%
  Population Hoechst High Intensity Objects (%): 2%
  Population Membrane Permeable-Phenotype (%): 7%
  Population Mitotic Cells (%): 66%
  Population Normal (%): 97%
  Population Pyknosed Nuclei (%): 25%
  Population Tubulin-Different-Phenotype (%): 49%
[3]
  Population Apoptotic (%): 32%
  Population Fragmented Nuclei (%): 14%
  Population Healthy Nuclei (%): 68%
  Population Hoechst High Intensity Objects (%): 0%
  Population Membrane Permeable-Phenotype (%): 0%
  Population Mitochondria Different-Phenotype (%): 5%
  Population Mitotic Cells (%): 68%
  Population Normal (%): 99%
  Population Pyknosed Nuclei (%): 17%
  Population Tubulin-Different-Phenotype (%): 24%
[4]
  Population Apoptotic (%): 38%
  Population Fragmented Nuclei (%): 36%
  Population Healthy Nuclei (%): 46%
  Population Hoechst High Intensity Objects (%): 6%
  Population Membrane Permeable-Phenotype (%): 16%
  Population Mitochondria Different-Phenotype (%): 8%
  Population Mitotic Cells (%): 61%
  Population Normal (%): 93%
  Population Tubulin-Different-Phenotype (%): 54%
[5]
  Population Apoptotic (%): 52%
  Population Fragmented Nuclei (%): 15%
  Population Healthy Nuclei (%): 66%
  Population Hoechst High Intensity Objects (%): 2%
  Population Membrane Permeable-Phenotype (%): 0%
  Population Mitochondria Different-Phenotype (%): 4%
  Population Mitotic Cells (%): 47%
  Population Normal (%): 97%
  Population Pyknosed Nuclei (%): 17%
  Population Tubulin-Different-Phenotype (%): 29%
[6]
  Population Apoptotic (%): 35%
  Population Fragmented Nuclei (%): 28%
  Population Healthy Nuclei (%): 49%
  Population Hoechst High Intensity Objects (%): 3%
  Population Membrane Permeable-Phenotype (%): 12%
  Population Mitochondria Different-Phenotype (%): 6%
  Population Mitotic Cells (%): 64%
  Population Normal (%): 96%
  Population Pyknosed Nuclei (%): 21%
  Population Tubulin-Different-Phenotype (%): 50%
[7]
  Population Apoptotic (%): 30%
  Population Fragmented Nuclei (%): 16%
  Population Healthy Nuclei (%): 68%
  Population Hoechst High Intensity Objects (%): 5%
  Population Membrane Permeable-Phenotype (%): 0%
  Population Mitochondria Different-Phenotype (%): 5%
  Population Mitotic Cells (%): 69%
  Population Normal (%): 94%
  Population Pyknosed Nuclei (%): 15%
  Population Tubulin-Different-Phenotype (%): 19%
[8]
  Population Apoptotic (%): 50%
  Population Fragmented Nuclei (%): 31%
  Population Healthy Nuclei (%): 50%
  Population Hoechst High Intensity Objects (%): 2%
  Population Membrane Permeable-Phenotype (%): 8%
  Population Mitochondria Different-Phenotype (%): 10%
  Population Mitotic Cells (%): 50%
  Population Normal (%): 97%
  Population Pyknosed Nuclei (%): 18%
  Population Tubulin-Different-Phenotype (%): 55%
[9]
  Population Apoptotic (%): 85%
  Population Fragmented Nuclei (%): 21%
  Population Healthy Nuclei (%): 61%
  Population Hoechst High Intensity Objects (%): 3%
  Population Membrane Permeable-Phenotype (%): 4%
  Population Mitochondria Different-Phenotype (%): 4%
  Population Mitotic Cells (%): 15%
  Population Normal (%): 96%
  Population Pyknosed Nuclei (%): 16%
  Population Tubulin-Different-Phenotype (%): 24%
[10]
  Population Apoptotic (%): 57%
  Population Fragmented Nuclei (%): 36%
  Population Healthy Nuclei (%): 53%
  Population Hoechst High Intensity Objects (%): 5%
  Population Mitotic Cells (%): 42%
  Population Normal (%): 94%
  Population Pyknosed Nuclei (%): 10%
  Population Tubulin-Different-Phenotype (%): 44%
[11]
  Population Apoptotic (%): 73%
  Population Fragmented Nuclei (%): 22%
  Population Healthy Nuclei (%): 65%
  Population Hoechst High Intensity Objects (%): 3%
  Population Membrane Permeable-Phenotype (%): 0%
  Population Mitochondria Different-Phenotype (%): 3%
  Population Mitotic Cells (%): 26%
  Population Normal (%): 96%
  Population Pyknosed Nuclei (%): 12%
  Population Tubulin-Different-Phenotype (%): 28%
[12]
  Population Apoptotic (%): 30%
  Population Fragmented Nuclei (%): 35%
  Population Healthy Nuclei (%): 50%
  Population Membrane Permeable-Phenotype (%): 4%
  Population Mitochondria Different-Phenotype (%): 6%
  Population Mitotic Cells (%): 69%
  Population Pyknosed Nuclei (%): 14%
  Population Tubulin-Different-Phenotype (%): 53%
